Format in all cases: functional
One assay relates to Streptococcus sp. The assay can be described thus: In vitro antibacterial activity against the Streptococcus sp. (No. of strains used :4).
Another assay concerns Staphylococcus aureus. The assay can be described thus: In vitro antibacterial activity against the Staphylococcus aureus (No. of strains used :5).
The species entered for a further assay is Oryctolagus cuniculus. The assay can be described thus: Compound was evaluated for the prokinetic activity by measuring smooth muscle contractility from rabbit duodenum isolated tissue. Put shortly:
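Isolated rabbit duodenum in vitro; records induction of well-coordinated smooth muscle contractions; potency given as pED50.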

Another assay has as its system Escherichia coli. The assay can be described thus: In vitro antibacterial activity against the Escherichia coli (No. of strains used :5).

As a reminder, the MIC is the smallest concentration in the dilution series that meets the test's criterion for growth inhibition. The low end stands for greater potency, the high end for weaker potency. Turning to `CC[C@H]1OC(=O)[C@H](C)[C@@H](OC2C[C@@](C)(OC)C[C@H](C)O2)[C@H](C)[C@@H](OC2O[C@H](C)C[C@H](N(C)C)[C@H]2O)[C@@]2(C)C[C@H](C)[C@H](O2)[C@H](C)[C@@H](O)[C@]1(C)O` (some centres not stated), the MIC with Streptococcus sp., against Staphylococcus aureus and in the assay with Escherichia coli was above 100 µg/mL in each case. In the assay listed under Oryctolagus cuniculus, this molecule came in with a pED50 of 7.93.

In the assay filed under Oryctolagus cuniculus, `CC[C@H]1OC(=O)[C@H](C)[C@@H](OC2C[C@@](C)(OC)C[C@H](C)O2)[C@H](C)[C@@H](OC2O[C@H](C)C[C@H](N(C)CC#N)[C@H]2O)[C@@]2(C)C[C@H](C)[C@H](O2)[C@H](C)[C@@H](O)[C@]1(C)O` (some centres not stated) had a pED50 of 5.71. The same measure, in the same setting: as for `CC[C@H]1OC(=O)[C@H](C)[C@@H](OC2C[C@@](C)(OC)C[C@H](C)O2)[C@H](C)[C@@H](OC2O[C@H](C)C[C@H](N(C)C(C)C)[C@H]2O)[C@@]2(C)C[C@H](C)[C@H](O2)[C@H](C)[C@@H](O)[C@]1(C)O` (some centres not stated), the figure is 7.75.

With `CC[C@H]1OC(=O)[C@H](C)[C@@H](OC2C[C@@](C)(OC)C[C@H](C)O2)[C@H](C)[C@@H](OC2O[C@H](C)C[C@H](N(C)CC)[C@H]2O)[C@@]2(C)C[C@H](C)[C@H](O2)[C@H](C)[C@@H](O)[C@]1(C)O` (some centres not stated), the MIC against Streptococcus sp., in the assay on Staphylococcus aureus and against Escherichia coli was above 100 µg/mL throughout. Moreover, the pED50 in the assay listed under Oryctolagus cuniculus was 8.54. With `CC[C@H]1OC(=O)[C@H](C)[C@@H](OC2C[C@@](C)(OC)C[C@H](C)O2)[C@H](C)[C@@H](OC2O[C@H](C)C[C@H](N(C)CC)[C@H]2O)[C@@]2(C)CC(C)=C(O2)[C@H](C)[C@@H](O)[C@H]1C` (some centres not stated), the pED50 in the assay filed under Oryctolagus cuniculus was 7.22. Take `CC[C@H]1OC(=O)[C@H](C)[C@@H](OC2C[C@@](C)(OC)C[C@H](C)O2)[C@H](C)[C@@H](OC2O[C@H](C)C[C@H](N(C)Cc3ccccc3)[C@H]2O)[C@@]2(C)C[C@H](C)[C@H](O2)[C@H](C)[C@@H](O)[C@]1(C)O` (some centres not stated): the pED50 in the assay filed under Oryctolagus cuniculus was found to be 4. In turn, `CC[C@H]1OC(=O)[C@H](C)[C@@H](OC2C[C@@](C)(OC)C[C@H](C)O2)[C@H](C)[C@@H](OC2O[C@H](C)C[C@H](N(C)C)[C@H]2O)[C@@]2(C)C[C@@H](C)[C@H](O2)[C@H](C)[C@@H](O)[C@]1(C)O` (some centres not stated) displayed a pED50 in the assay filed under Oryctolagus cuniculus of 7.8. On the same count and under the same terms, the figure for `CCCCN(C)[C@H]1C[C@@H](C)OC(O[C@@H]2[C@@H](C)[C@H](OC3C[C@@](C)(OC)C[C@H](C)O3)[C@@H](C)C(=O)O[C@H](CC)[C@@](C)(O)[C@H](O)[C@@H](C)[C@H]3O[C@]2(C)C[C@@H]3C)[C@@H]1O` (some centres not stated) is 4.71. Turning to `CC[C@H]1OC(=O)[C@H](C)[C@@H](OC2C[C@@](C)(OC)C[C@H](C)O2)[C@H](C)[C@@H](OC2O[C@H](C)C[C@H](N(C)CCO)[C@H]2O)[C@@]2(C)C[C@H](C)[C@H](O2)[C@H](C)[C@@H](O)[C@]1(C)O` (some centres not stated), the MIC with Streptococcus sp., in the assay with Staphylococcus aureus and with Escherichia coli was above 100 µg/mL in each case. The molecule also came in with a pED50 in the assay listed under Oryctolagus cuniculus of 8.11.

In the assay filed under Oryctolagus cuniculus, `CC[C@H]1OC(=O)[C@H](C)[C@@H](OC2C[C@@](C)(OC)C[C@H](C)O2)[C@H](C)[C@@H](OC2O[C@H](C)C[C@H](N(C)CCN)[C@H]2O)[C@@]2(C)C[C@H](C)[C@H](O2)[C@H](C)[C@@H](O)[C@]1(C)O` (some centres not stated) came in with a pED50 of 6.43. Same read-out and setting: the figure for `CC[C@H]1OC(=O)[C@H](C)[C@@H](OC2C[C@@](C)(OC)C[C@H](C)O2)[C@H](C)[C@@H](OC2O[C@H](C)C[C@H](N(C)CCF)[C@H]2O)[C@@]2(C)C[C@H](C)[C@H](O2)[C@H](C)[C@@H](O)[C@]1(C)O` (some centres not stated) is 6.67; for `CC[C@H]1OC(=O)[C@H](C)[C@@H](OC2C[C@@](C)(OC)C[C@H](C)O2)[C@H](C)[C@@H](OC2O[C@H](C)C[C@H](NC)[C@H]2O)[C@@]2(C)C[C@H](C)[C@H](O2)[C@H](C)[C@@H](O)[C@]1(C)O` (some centres not stated) it is 7.64. For the molecule `CC[C@H]1OC(=O)[C@H](C)[C@@H](OC2C[C@@](C)(OC)C[C@H](C)O2)[C@H](C)[C@@H](OC2O[C@H](C)C[C@H](N(C)C)[C@H]2O)[C@@]2(C)C[C@@H](C)[C@@H](O2)[C@H](C)[C@@H](O)[C@]1(C)O` (some centres not stated), the pED50 in the assay filed under Oryctolagus cuniculus is 5.45.

The values above are taken from ChEMBL document CHEMBL1131076, “Synthesis of 9-deoxo-4''-deoxy-6,9-epoxyerythromycin derivatives: novel and acid-stable motilides” (1998).
